Experimental findings from ChEMBL document CHEMBL1165991, “Synthesis and in vitro evaluation of novel 1,2,4-triazine derivatives as neuroprotective agents” (Bioorg Med Chem, 2010) are described below.

Data set [1] concerns PC-12. Nature of the data set: Neuroprotective activity in rat differentiated PC12 cells assessed as protection against H2O2-induced cell death at 0.5 to 20 uM treated 3 hrs before H2O2 challenge measured after 24 hrs by MTT assay relative to control. The class given is functional, cell-based. Put shortly:
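NGF-differentiated PC12 cells (50 ng/ml every other day, 6 days) were pretreated 3 h with compound at 0.5–20 μM, then given H2O2 150 μM with compound for a further 24 h. Viability by MTT: formazan in DMSO, A550, expressed as % of control cells; mean ± S.D., n = 3.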

Data set [2] relates to PC-12. Nature of the data set: Neuroprotective activity in rat NGF treated differentiated PC12 cells assessed as restoration of H2O2-induced neuronal shape change at 10 uM treated 3 hrs before H2O2 challenge measured after 24 hrs by fluorescence microscopy analysis. The class given is functional, cell-based. Summed up: (§1)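 PC12 cells were differentiated with NGF 50 ng/ml for 6 days, pretreated 3 h with compound, then exposed to H2O2 150 μM for 24 h. Morphology was judged by microscopy: cell shape, attachment to the plate surface and inter-neuronal networks.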

Data set [3] has as its system PC-12. Nature of the data set: Neuroprotective activity in rat NGF treated differentiated PC12 cells assessed as restoration of H2O2-induced detached from culture plate at 10 uM treated 3 hrs before H2O2 challenge measured after 24 hrs by fluorescence microscopy analysis. The class given is functional, cell-based. Summed up: as §1
For data set [4], the system named is PC-12. Nature of the data set: Neuroprotective activity in rat NGF treated differentiated PC12 cells assessed as restoration of H2O2-induced network changes at 10 uM treated 3 hrs before H2O2 challenge measured after 24 hrs by fluorescence microscopy analysis. The class given is functional, cell-based. Summed up:
as §1

In data set [5] the test system is PC-12. Put plainly: Neuroprotective activity in rat undifferentiated PC12 cells assessed as protection against H2O2-induced cell death at 10 uM treated 3 hrs before H2O2 challenge measured after 24 hrs by MTT assay relative to control. The class given is functional. Summed up:
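Undifferentiated rat PC12 cells, grown in DMEM with 10% FBS and penicillin–streptomycin at 37 °C, 5% CO2, were seeded in 96-well plates. They were pretreated 3 h with compounds (0.5–20 µM), then exposed to H2O2 for 24 h. Viability was read by MTT reduction, formazan dissolved in DMSO, A550, as % of control; mean ± S.D., n = 3.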

The test system of data set [6] is PC-12. Put plainly: Cytotoxicity against rat differentiated PC12 cells at 0.5 to 20 uM after 24 hrs by MTT assay. The class given is cell-based. Conditions: pc-12, 24 h. Summed up:
(§2)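 PC12 cells grown in DMEM with 10% FBS and penicillin–streptomycin at 37 °C, 5% CO2. Differentiated cells were primed with NGF 50 ng/ml every other day for 6 days; undifferentiated cells had no NGF. Compound 0.5–20 μM without H2O2; MTT read at 24 h. Formazan dissolved in DMSO, A550 as % of control; mean ± S.D., n = 3.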
In general terms: Formazan colour is commonly taken as a measure of viable cells.

Data set [7] has as its system PC-12. Put plainly: Cytotoxicity against rat undifferentiated PC12 cells at 0.5 to 20 uM after 24 hrs by MTT assay. The class given is cell-based. Conditions: pc-12, 24 h. Summed up:
as §2

Data set [8] relates to PC-12. Nature of the data set: Neuroprotective activity in differentiated rat PC12 cells assessed as protection against H2O2-induced apoptosis at 10 uM treated 3 hrs before H2O2 challenge measured after 24 hrs by acridine orange/ethidium bromide double staining method. The class given is functional. Put shortly: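 NGF-differentiated PC12 cells were pretreated with compound, then given H2O2 150 μM for 24 h. Cells were harvested, washed in PBS and set to 10^6/ml, then stained with AO/EB (1:1, final 100 μg/ml). Fluorescence microscopy scored viable, early or late apoptotic, and necrotic nuclei in 10 random fields; three repeats.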

The subject of data set [9] is PC-12. Put plainly: Neuroprotective activity in differentiated rat PC12 cells assessed as decrease of H2O2-induced cleaved caspase 3 level treated 3 hrs before H2O2 challenge measured after 24 hrs by Western blot relative to untreated control. The class given is functional. Put shortly: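 PC12 cells grown in DMEM with 10% FBS at 37 °C, 5% CO2, and differentiated with NGF (50 ng/ml) every other day for 6 days. Pretreated 3 h with compound, then H2O2 (150 μM) added with compound for 24 h. Twenty μg protein run on 12% SDS-PAGE and blotted for cleaved caspase-3, reprobed for β-actin. ECL detection, densitometry ratio, median of three independent experiments.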
A general note: In western blotting, separated proteins are transferred to a membrane and probed.

Data set [10] relates to PC-12. Nature of the data set: Neuroprotective activity in differentiated rat PC12 cells assessed as inhibition of H2O2-induced NF-kappaB nucleus accumulation treated 3 hrs before H2O2 challenge measured after 24 hrs by Western blot relative to untreated control. The class given is functional. Summed up:
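Differentiated PC12 cells were pretreated 3 h with compound, then given H2O2 150 μM for 24 h. Nuclear protein (20 μg) was run on 12% SDS–PAGE, blotted to PVDF, probed with anti-NF-κB and reprobed for β-actin, with ECL detection. Band densities were taken as a ratio; median of three independent experiments.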

Data set [11] has as its system PC-12. Nature of the data set: Neuroprotective activity in rat differentiated PC12 cells assessed as protection against H2O2-induced cell death at 10 uM treated 3 hrs before H2O2 challenge measured after 24 hrs by MTT assay relative to control. The class given is functional. Put shortly: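 Rat PC12 cells grown in DMEM with 10% FBS and penicillin–streptomycin at 37 °C, 5% CO2, then differentiated with NGF (50 ng/ml) every other day for 6 days. Compounds (0.5–20 µM) were added 3 h before H2O2 (150 µM) and kept present for 24 h more. MTT reduction, formazan dissolved in DMSO, A550; % of control cells; mean ± S.D., n = 3.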

The source made the active and inactive calls. The calls are words filed in the database; no cut-off is given here.

In the case of `CCCSc1nnc(-c2ccccc2)c(-c2ccccc2)n1`, the result in the data set with PC-12 [1], in the data set with PC-12 [2], with PC-12 [3] and with PC-12 [4] was inactive.

`CCCCSc1nnc(-c2ccccc2)c(-c2ccccc2)n1`: the result with PC-12 [1] was inactive.

Consider `CCSc1nnc(-c2ccc(Cl)cc2)c(-c2ccc(Cl)cc2)n1`, for which the Activity in the data set with PC-12 [5] is given as 58%; with PC-12 [6], “Non-toxic”; in the data set on PC-12 [7], “Non-toxic”; with PC-12 [8] it was 40%. The “fold change (FC)” value in the data set with PC-12 [9] and with PC-12 [10] was 2 throughout.

Regarding `CCCCSc1nnc(-c2ccc(Cl)cc2)c(-c2ccc(Cl)cc2)n1`, the Activity in the data set with PC-12 [11] is recorded as 50%; in the data set with PC-12 [5] it was 63%; in the data set with PC-12 [6], “Non-toxic”; in the data set on PC-12 [7] it was “Non-toxic”; in the data set with PC-12 [8], 40%. In addition, the “fold change (FC)” value in the data set with PC-12 [9] stood at 1.83; in the data set with PC-12 [10], 1.78.

As for `CSc1nnc(-c2ccccc2)c(-c2ccccc2)n1`, the Activity with PC-12 [11] is given as 47%; with PC-12 [5], 53%; in the data set with PC-12 [6] it was “Non-toxic”; in the data set with PC-12 [7], “Non-toxic”; in the data set with PC-12 [8], 35%. In addition, the fold change (FC) turned out to be 1.91 with PC-12 [9] and 1.79 with PC-12 [10].

Take `CCCSc1nnc(-c2ccc(Cl)cc2)c(-c2ccc(Cl)cc2)n1`: the Activity in the data set with PC-12 [11] is recorded as 45%; in the data set with PC-12 [5], 60%; with PC-12 [6] it was “Non-toxic”; in the data set on PC-12 [7], “Non-toxic”; in the data set with PC-12 [8] it was 40%. Further, the entries for the “fold change (FC)” value with PC-12 [9] and in the data set on PC-12 [10] were 1.92 and 1.89, respectively.

In the case of `CCSc1nnc(-c2ccccc2)c(-c2ccccc2)n1`, the Activity in the data set with PC-12 [11] is 54%; with PC-12 [5] it was 59%; in the data set on PC-12 [6], “Non-toxic”; in the data set with PC-12 [7] it was “Non-toxic”; in the data set on PC-12 [8], 45%. Besides, the “fold change (FC)” value is reported as 1.64 with PC-12 [9] and 1.56 with PC-12 [10].

As for `CSc1nnc(-c2ccc(Cl)cc2)c(-c2ccc(Cl)cc2)n1`, the Activity in the data set on PC-12 [11] is 83%; in the data set with PC-12 [5], 88%; with PC-12 [6], “Non-toxic”; in the data set on PC-12 [7], “Non-toxic”; in the data set with PC-12 [8] it was 20%. Further, the result in the data set with PC-12 [2], in the data set on PC-12 [3] and in the data set with PC-12 [4] was Active. For the same compound, the “fold change (FC)” value is 4.59 in the data set on PC-12 [9] and 4.04 in the data set on PC-12 [10].
